Experimental data: ChEMBL document CHEMBL5620421, “2,6-Disubstituted 7-(naphthalen-2-ylmethyl)-7H-purines as a new class of potent antitubercular agents inhibiting DprE1” (Eur J Med Chem, 2023)
Values after ≈ are worked out from the molar mass of the structure shown. Active and inactive are the calls of the source. No cut-off for these calls is given here.

Columns and labels:
[1] = test system: Mycobacterium tuberculosis; test: Antibacterial activity against Mycobacterium tuberculosis H37Rv (ATCC 27294) assessed as inhibition of bacterial growth incubated for 14 days; type: functional; conditions: 336 h, time 14 day
How it was run: (§1)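 Micromethod MIC in Sula's semisynthetic medium. MIC is the lowest concentration inhibiting >99% of the mycobacterial population. Isoniazid was the standard drug.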

Klebsiella pneumoniae [2] = test: Antibacterial activity against ESBL positive Klebsiella pneumoniae C1914 assessed as inhibition of bacterial growth incubated for 24 to 48 hrs by microdilution broth method; type: functional, organism-based; conditions: time 24-48 hrs
How it was run: (§2)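 Clinical isolates kept at –70 °C and subcultured twice on Mueller-Hinton agar, using the second subculture. Broth microdilution in Mueller-Hinton broth at pH 7.4 with two-fold serial compound dilutions and DMSO ≤1% final. Inoculum was 10 μL of a 1.5 × 10⁸ CFU/mL suspension. Incubated at 36 °C ± 1 °C and read at 24 h and 48 h. MIC taken as 95% growth inhibition.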

[3] = test system: Mycobacterium tuberculosis; test: Antitubercular activity against Mycobacterium tuberculosis CNCTC My 331/88 (H37Rv) assessed as inhibition of bacterial growth measured after 21 days of incubation by Sulas semisynthetic medium based assay; type: functional; conditions: 504 h, time 21 day; how it was run: as §1
Mycobacterium avium [4] = test: Antitubercular activity against Mycobacterium avium CNCTC My 330/88 assessed as inhibition of bacterial growth measured after 21 days of incubation by Sulas semisynthetic medium based assay; type: functional; conditions: CNCTC My 330/88, 504 h, time 21 day
How it was run: (§3)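 M. avium was tested by the micromethod in Sula's semisynthetic medium. Compounds in DMSO at 1000 to 0.5 μmol/L. Incubation at 37 °C, read at 14 and 21 days. MIC is the lowest concentration giving >99% growth inhibition.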

[5] = test system: Staphylococcus epidermidis; test: Antibacterial activity against Staphylococcus epidermidis C1936 assessed as inhibition of bacterial growth incubated for 24 to 48 hrs by microdilution broth method; type: functional, organism-based; conditions: time 24-48 hrs; how it was run: as §2
Mycobacterium kansasii [6] = test: Antitubercular activity against Mycobacterium kansasii CNCTC My 235/80 assessed as inhibition of bacterial growth measured after 7 days of incubation by Sulas semisynthetic medium based assay; type: functional; conditions: CNCTC My 235/80, 168 h, time 7 day
How it was run: (§4)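 Micromethod in Sula's semisynthetic medium. MIC is the lowest concentration inhibiting >99% of the mycobacterial population. Isoniazid was the standard.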

Enterococcus faecium = test: Antibacterial activity against vancomycin-resistant Enterococcus faecium assessed as inhibition of bacterial growth incubated for 24 to 48 hrs by microdilution broth method; type: functional, organism-based; conditions: time 24-48 hrs
How it was run: (§5)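 Clinical isolates, stored at −70 °C, were passaged twice on Mueller-Hinton agar. Broth microdilution in Mueller-Hinton broth, pH 7.4, with twofold serial dilutions. DMSO was at most 1% final. Inoculum 1.5 × 10⁸ CFU/mL suspension. MIC is 95% growth inhibition, read after 24 and 48 h at 36 °C.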

Staphylococcus aureus [7] = test: Antibacterial activity against Staphylococcus aureus C1947 assessed as inhibition of bacterial growth incubated for 24 to 48 hrs by microdilution broth method; type: functional, organism-based; conditions: time 24-48 hrs; how it was run: as §2
[8] = Selectivity index, ratio of IC50 for cytotoxicity against human HepG2 cells by MTT assay to MIC99 for antitubercular activity against Mycobacterium tuberculosis CNCTC My 331/88 (H37Rv) assessed as inhibition of bacterial growth measured after 14 days of incubation; type: functional; conditions: time 14 day
How it was run: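 HepG2 cells, 15 × 10³/well, were attached overnight and exposed 24 h to serial dilutions (DMSO ≤1%). Read by MTT at 0.5 mg/mL for 1 h and 570 nm. IC50 from 4-parameter regression, three independent experiments in triplicate. SI is HepG2 IC50 divided by H37Rv MIC99.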

Staphylococcus aureus [9] = test: Antibacterial activity against methicilin-resistant Staphylococcus aureus C1923 assessed as inhibition of bacterial growth incubated for 24 to 48 hrs by microdilution broth method; type: functional, organism-based; conditions: time 24-48 hrs; how it was run: as §5
Escherichia coli = test: Antibacterial activity against Escherichia coli A1235 assessed as inhibition of bacterial growth incubated for 24 to 48 hrs by microdilution broth method; type: functional, organism-based; conditions: time 24-48 hrs; how it was run: as §2
Mycobacterium avium [10] = test: Antitubercular activity against Mycobacterium avium CNCTC My 330/88 assessed as inhibition of bacterial growth measured after 14 days of incubation by Sulas semisynthetic medium based assay; type: functional; conditions: CNCTC My 330/88, 336 h, time 14 day; how it was run: as §3
Pseudomonas aeruginosa = test: Antibacterial activity against multidrug-resistant Pseudomonas aeruginosa A1245 assessed as inhibition of bacterial growth incubated for 24 to 48 hrs by microdilution broth method; type: functional, organism-based; conditions: time 24-48 hrs; how it was run: as §5
Klebsiella pneumoniae [11] = test: Antibacterial activity against ESBL negative Klebsiella pneumoniae C1950 assessed as inhibition of bacterial growth incubated for 24 to 48 hrs by microdilution broth method; type: functional, organism-based; conditions: time 24-48 hrs; how it was run: as §2
Mycobacterium kansasii [12] = test: Antitubercular activity against Mycobacterium kansasii CNCTC My 235/80 assessed as inhibition of bacterial growth measured after 14 days of incubation by Sulas semisynthetic medium based assay; type: functional; conditions: CNCTC My 235/80, 336 h, time 14 day; how it was run: as §4
[13] = test system: Mycobacterium tuberculosis; test: Antitubercular activity against Mycobacterium tuberculosis CNCTC My 331/88 (H37Rv) assessed as inhibition of bacterial growth measured after 14 days of incubation by Sulas semisynthetic medium based assay; type: functional; conditions: 336 h, time 14 day; how it was run: as §1
HepG2 = test: Cytotoxicity against human HepG2 cells incubated for 24 hrs by MTT assay; type: functional, cell-based; conditions: HepG2, 24 h
How it was run: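 HepG2 cells in DMEM with 10% FBS, seeded at 15 × 10³ cells/well and attached overnight. Exposed for 24 h to serial dilutions prepared from DMSO stocks, final DMSO ≤1%. Then given fresh medium with 0.5 mg/mL MTT for 1 h at 37 °C. Formazan dissolved in DMSO and read at 570 nm. IC50 from 4-parameter nonlinear regression; three independent experiments in triplicate, mean ± SD.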

Mycobacterium kansasii [14] = test: Antitubercular activity against Mycobacterium kansasii CNCTC My 235/80 assessed as inhibition of bacterial growth measured after 21 days of incubation by Sulas semisynthetic medium based assay; type: functional; conditions: CNCTC My 235/80, 504 h, time 21 day; how it was run: as §4
[15] = test system: Mycobacterium tuberculosis; test: Antibacterial activity against Mycobacterium tuberculosis H37Rv assessed as inhibition of bacterial growth by micro-broth dilution method; type: functional; how it was run: as §1

| SMILES | MIC [1] [ng/mL] | Activity (Klebsiella pneumoniae [2]) | MIC99 [3] [µM] | MIC99 (Mycobacterium avium [4]) [µM] | Activity [5] | MIC99 (Mycobacterium kansasii [6]) [µM] | Activity (Enterococcus faecium) | Activity (Staphylococcus aureus [7]) | Selectivity Index [8] | Activity (Staphylococcus aureus [9]) | Activity (Escherichia coli) | MIC99 (Mycobacterium avium [10]) [µM] | Activity (Pseudomonas aeruginosa) | Activity (Klebsiella pneumoniae [11]) | MIC99 (Mycobacterium kansasii [12]) [µM] | MIC99 [13] [µM] | IC50 (HepG2) [µM] | MIC99 (Mycobacterium kansasii [14]) [µM] | MIC [15] [ng/mL] |
| --- | --- | --- | --- | --- | --- | --- | --- | --- | --- | --- | --- | --- | --- | --- | --- | --- | --- | --- | --- |
| O=C1CCc2c(OC[C@]3(O)CCN(c4c(F)cc(Cl)cc4F)C[C@H]3O)ccc(F)c2N1 [QUABODEPISTAT] | 0.5 (≈ 1.09 nM) |  |  |  |  |  |  |  |  |  |  |  |  |  |  |  |  |  |  |
| CN(C)c1nc(N2CCOCC2)nc2ncn(Cc3ccc4ccccc4c3)c12 |  | inactive | 16 (≈ 6.22 µg/mL) | 500 (≈ 194 µg/mL) | inactive | 32 (≈ 12.4 µg/mL) | inactive | inactive | 6.99 | inactive | inactive | 500 (≈ 194 µg/mL) | inactive | inactive | 64 (≈ 24.9 µg/mL) | 8 (≈ 3.11 µg/mL) | 55.9 | 125 (≈ 48.6 µg/mL) |  |
| CCNc1nc(N2CCOCC2)nc2ncn(Cc3ccc4cc(F)ccc4c3)c12 |  | inactive | 8 (≈ 3.25 µg/mL) | > 500 | inactive | 16 (≈ 6.5 µg/mL) | inactive | inactive | 10.18 | inactive | inactive | > 500 | inactive | inactive | 16 (≈ 6.5 µg/mL) | 4 (≈ 1.63 µg/mL) | 40.7 | 16 (≈ 6.5 µg/mL) |  |
| CNc1nc(N2CCOCC2)nc2ncn(Cc3ccc4ccccc4c3)c12 |  | inactive | 4 (≈ 1.5 µg/mL) | > 500 | inactive | 8 (≈ 3 µg/mL) | inactive | inactive | 14.7 | inactive | inactive | > 500 | inactive | inactive | 8 (≈ 3 µg/mL) | 4 (≈ 1.5 µg/mL) | 58.8 | 8 (≈ 3 µg/mL) |  |
| CCSc1nc(N2CCOCC2)nc2ncn(Cc3ccc4ccccc4c3)c12 |  | inactive | 4 (≈ 1.62 µg/mL) | > 500 | inactive | 32 (≈ 13 µg/mL) | inactive | inactive | 16.1 | inactive | inactive | > 500 | inactive | inactive | 64 (≈ 26 µg/mL) | 4 (≈ 1.62 µg/mL) | 64.2 | 125 (≈ 50.7 µg/mL) |  |
| CCCNc1nc(N2CCOCC2)nc2ncn(Cc3ccc4ccccc4c3)c12 |  | inactive | 4 (≈ 1.61 µg/mL) | 125 (≈ 50.3 µg/mL) | inactive | 8 (≈ 3.22 µg/mL) | inactive | inactive | 10.1 | inactive | inactive | 125 (≈ 50.3 µg/mL) | inactive | inactive | 8 (≈ 3.22 µg/mL) | 4 (≈ 1.61 µg/mL) | 40.5 | 16 (≈ 6.44 µg/mL) |  |
| CSc1nc(N2CCOCC2)nc2ncn(Cc3ccc4ccccc4c3)c12 |  | inactive | 8 (≈ 3.13 µg/mL) | > 500 | inactive | 32 (≈ 12.5 µg/mL) | inactive | inactive | 5.3 | inactive | inactive | > 500 | inactive | inactive | 64 (≈ 25.1 µg/mL) | 8 (≈ 3.13 µg/mL) | 42.4 | 64 (≈ 25.1 µg/mL) |  |
| CN(c1nc2ncn(Cc3ccc4ccccc4c3)c2c(=O)[nH]1)C1CC1 |  | inactive | 16 (≈ 5.53 µg/mL) | > 500 | inactive | 125 (≈ 43.2 µg/mL) | inactive | inactive | >7.8 | inactive | inactive | > 500 | inactive | inactive | 250 (≈ 86.4 µg/mL) | 16 (≈ 5.53 µg/mL) | > 125 | 500 (≈ 173 µg/mL) |  |
| Clc1nc(N2CCOCC2)nc2ncn(Cc3ccc4ccccc4c3)c12 |  | inactive | 16 (≈ 6.08 µg/mL) | > 500 | inactive | 16 (≈ 6.08 µg/mL) | inactive | inactive | 4.09 | inactive | inactive | > 500 | inactive | inactive | 32 (≈ 12.2 µg/mL) | 16 (≈ 6.08 µg/mL) | 65.6 | 64 (≈ 24.3 µg/mL) |  |
| C[C@H]1COC2(CCN(c3nc(=O)c4cc(C(F)(F)F)cc([N+](=O)[O-])c4s3)CC2)O1 [BTZ-043] |  |  |  |  |  |  |  |  |  |  |  |  |  |  |  |  |  |  | 1 (≈ 2.32 nM) |
| O=c1nc(N2CCN(CC3CCCCC3)CC2)sc2c([N+](=O)[O-])cc(C(F)(F)F)cc12 [MACOZINONE] |  |  |  |  |  |  |  |  |  |  |  |  |  |  |  |  |  |  | ≤ 0.19 |
